Screens as filed in PubChem.
Fam108B counter = Fam108B inhibition, counter-screen for RBBP9 inhibitors | recombinant Fam108B, FP-Rh probe fluorescence polarization | 0.33% of 300,000 active | inhibition, % at 9.51 µM;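 active = inhibition above the screen mean inhibition plus 3 SD, computed separately per campaign, cut at about 18% in these data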;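 also: inhibitors lower polarization as less probe binds the enzyme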
GSTO1 inh = counter-screen for RBBP9 inhibitors: inhibitors of human GSTO1 | inhibition, % at 5.96 µM | 1.1% of 300,000 active | recombinant GSTO1, activity-based probe fluorescence polarization | P78417;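 active = inhibition above the campaign mean inhibition plus 3 SD, cut at about 35% in these data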;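 also: 0% = GSTO1-1 with DMSO and 100% = wells lacking GSTO1-1 enzyme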
PAD4 inh = inhibitors of human PAD4. Q9UM07. recombinant PAD4, RCA probe fluorescence polarization. inhibition, % at 6.36 µM. 0.41% of 330,000 active;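 active = percent inhibition above a cutoff equal to the mean of all tested compounds plus 3 SD, cut at about 15% in these data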;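 also: 0% = PAD4 with RCA probe and DMSO and 100% = probe without PAD4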
Target sequence (Q9UM07 whole entry, looked up): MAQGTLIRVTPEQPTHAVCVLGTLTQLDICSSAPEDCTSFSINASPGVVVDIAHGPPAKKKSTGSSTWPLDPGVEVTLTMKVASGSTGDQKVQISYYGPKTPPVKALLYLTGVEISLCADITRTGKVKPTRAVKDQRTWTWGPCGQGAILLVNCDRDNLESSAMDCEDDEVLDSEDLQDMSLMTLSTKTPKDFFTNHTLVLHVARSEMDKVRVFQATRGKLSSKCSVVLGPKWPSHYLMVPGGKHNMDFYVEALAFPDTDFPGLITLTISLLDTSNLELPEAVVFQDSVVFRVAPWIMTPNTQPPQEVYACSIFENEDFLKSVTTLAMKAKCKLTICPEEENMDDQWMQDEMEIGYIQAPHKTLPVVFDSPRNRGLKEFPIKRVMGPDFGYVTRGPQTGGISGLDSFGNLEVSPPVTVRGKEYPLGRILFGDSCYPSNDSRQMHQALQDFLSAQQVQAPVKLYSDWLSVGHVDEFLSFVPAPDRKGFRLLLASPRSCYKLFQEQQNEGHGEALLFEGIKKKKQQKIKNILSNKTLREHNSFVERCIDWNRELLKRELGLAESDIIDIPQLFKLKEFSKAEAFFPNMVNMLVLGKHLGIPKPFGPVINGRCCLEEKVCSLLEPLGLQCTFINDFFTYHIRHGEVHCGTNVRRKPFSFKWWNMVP
RBBP9 inh = inhibitors of human serine hydrolase RBBP9. inhibition, % at 7.94 µM. O75884. AID 1515. recombinant RBBP9, FP-Rh probe fluorescence polarization. 0.2% of 220,000 active;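 active = inhibition above the campaign mean of all tested compounds plus 3 SD, cut at about 14% in these data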;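 also: plate controls were DMSO wells with RBBP9 for no effect and wells lacking RBBP9 protein for full effect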
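Measured by – fluorescence polarization · Test system – RBBP9 protein · Input – 2.5 µM RBBP9 dispensing solution, before mixing · Measure – percent inhibition from mP, scaled between DMSO and no-protein wells · Benchmarks – DMSO-treated enzyme wells and wells lacking RBBP9 · Times – preincubation 30 min plus labeling 45 min at 25 °C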
PRMT1 inh = inhibitors of human PRMT1 | 1.3% of 370,000 active | recombinant PRMT1, activity-based probe fluorescence polarization | AID 652257 | Q99873 | inhibition, % at 2.79 µM;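 active = inhibition above about 21% made by adding two undisclosed values, limit read from the data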
PME-1 primary = blocks human protein phosphatase methylesterase 1; Q9Y570; recombinant PME-1, FP-Rh probe fluorescence polarization; inhibition, % at 5.9 µM; 0.53% of 320,000 active; AID 2130;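 active = inhibition above the campaign mean of all compounds plus 3 SD, cut at about 26% in these data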;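 also: competitive labeling of PME-1 active site by serine hydrolase directed probe; 0% = PME-1 with DMSO and 100% = wells lacking PME-1 enzyme; inhibitors block probe labeling so polarization falls and inhibition rises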
Fam108b inh conf = Fam108b (mouse) hydrolase inhibition, confirmation assay; 44% of 930 active; recombinant Fam108b, FP-Rh probe fluorescence polarization; inhibition, % at 9.51 µM; shares compounds with Fam108B counter;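 active = inhibition above a limit from the primary screen, the mean over all compounds plus 3 SD, cut at about 19% in these data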;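 also: 0% = median of active Fam108b wells and 100% = catalytically dead S170A mutant; inhibitors free the probe so polarization falls as inhibition rises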
Fam108b inh = mouse ABHD17B inhibition | shares compounds with Fam108B counter | recombinant Fam108b, gel-based ABPP, fluorophosphonate probe | inhibition, % at 20 µM | 44% of 260 active | AID 588649; in the data active = inhibition above about 40%
* marks the source's active call; other numbers are inactive results; x = not tested or not shown. Only some compounds are listed: those with a hit (about 2.3% of all), similar ones and a draw of the others.

SMILES | Fam108B counter | GSTO1 inh | PAD4 inh | RBBP9 inh | PRMT1 inh | PME-1 primary | Fam108b inh conf | others
COc1ccc(-c2csc(NC(=O)Nc3ccccc3)n2)cc1 | 45* | 2 | -1 | x | 1 | 48* | 18
O=C(O)C1=CC(=C(c2ccc(O)c(C(=O)O)c2)c2ccc(O)c(C(=O)O)c2)C=CC1=O | 53* | -82 | -47 | x | x | -55 | 32*
CCCc1ccc(C2C3=C(CC(C)(C)CC3=O)NC3=C2C(=O)c2ccccc23)cc1 (centres undefined) | 24* | -2 | 1 | 2 | 19 | 4 | 1
C/C=C(\C)C(=O)NCCN1C2=NC[C@H](C(C)C)N2C[C@@H]1Cc1ccc(OC)cc1 | 21* | -11 | -4 | 3 | -2 | 4 | -7
Nc1c(Cl)cc(-c2[nH]c3cc(C(=O)NCCO)ccc3c(=O)c2O)cc1Cl | 29* | 0 | -2 | x | -1 | 42* | 18
O=C(CCN1CCOCC1)NNC(=O)Nc1cccc(C(F)(F)F)c1 | 0 | -1 | -3 | x | -2 | -2 | x
Cn1nnnc1SCC(=O)Nc1nc2c(s1)CCCC2 | -2 | -1 | -6 | -2 | -1 | -9 | x
CC1=NOC(=O)/C1=C/c1ccc(-c2ccc(Cl)cc2)o1 | 19* | 32 | -3 | -4 | x | -1 | 16
O=C(NCc1ccccc1F)C1CCC(CNS(=O)(=O)c2cccc3cccnc23)CC1 (centres undefined) | x | x | x | x | 2 | x | x
c1coc(C2Nc3cccc4cccc(c34)N2)c1 | 22* | 50* | -3 | 2 | x | 8 | 18*
COc1ccccc1CCN1CCCC(CN(C)C(=O)CCC(N)=O)C1 (centres undefined) | -6 | -1 | -4 | x | -2 | 4 | x
NN/C(=C\[N+](=O)[O-])Nc1ccccc1 | 1 | 11 | 0 | 2 | 4 | 8 | x
O=C(COc1ncnc2sccc12)N1CCc2ccccc2C1 | -3 | -1 | -1 | -4 | 3 | 1 | x
Cc1[nH]c2c(C)cccc2c1CCNC(=O)c1ccc2c(c1[N+](=O)[O-])C(=O)c1ccccc1C2=O | 23* | 21 | -4 | 8 | -4 | 31* | 30* | Fam108b inh=60*
O=[N+]([O-])c1cccc(-c2csc(NN=Cc3cccc(O)c3)n2)c1 | x | x | x | x | x | x | x | Fam108b inh=0
CC/C(=N\NC(=O)c1c(-c2ccccc2)noc1C)c1ccc(C)o1 | -3 | 2 | -5 | 1 | 0 | 4 | x
O=C(COC(=O)c1ccc(OC(F)(F)F)cc1)Nc1ncccn1 | x | x | 1 | x | -1 | x | x
Oc1ccc(C=NNc2ccnc3cc(Cl)ccc23)cc1O | x | x | x | x | x | x | x | Fam108b inh=85*
O=C(c1ccc(-c2cccc([N+](=O)[O-])c2)o1)N1CCN(c2ccc([N+](=O)[O-])cc2)CC1 | x | x | x | x | 3 | x | x
CC[n+]1c(/C=C2\C=C(C)CC(C)C2)sc2ccccc21 (centres undefined) | 0 | -11 | -3 | -6 | x | 0 | x
O=C(Nc1ccc(F)cc1)Nc1ccc(N2CCCC2)c(S(=O)(=O)Nc2ccccc2Cl)c1 | 25* | -38 | -11 | -19 | 4 | 26 | 37* | Fam108b inh=95*
COc1ccccc1NC(=O)Nc1ccc(NC(=O)c2ccccc2O)cc1 | 21* | -35 | 0 | x | -2 | 0 | -2
COc1ccccc1C(=O)NC(=O)COC(=O)CCNS(=O)(=O)c1ccccc1 | 1 | -1 | 4 | x | 1 | 1 | x
CCC1SC2=NC(C)=C(C(=O)OCC(C)C)C(/C=C/c3ccccc3OC)N2C1=O (centres undefined) | -5 | 3 | 0 | -9 | 0 | -3 | x
Cc1ccc(C)c(NC(=O)COC(=O)c2ccc3c(c2)OCCO3)c1 | x | x | -4 | x | -1 | -8 | x
SMILES | Fam108B counter | GSTO1 inh | PAD4 inh | RBBP9 inh | PRMT1 inh | PME-1 primary | Fam108b inh conf | others
O=C(Nc1cc(Cl)ccc1N1CCOCC1)c1ccc(N2CCCCC2)c([N+](=O)[O-])c1 | -3 | 7 | 0 | x | -3 | -6 | x
COc1ccc(OC)c(CN2CCN(CCCc3ccccc3)C(CCO)C2)c1 (centres undefined) | 2 | 2 | -4 | x | 0 | 3 | x
COc1ccc(-c2nc(-c3ccccc3)c(-c3cc([N+](=O)[O-])ccc3C)[nH]2)cc1O | 28* | -24 | -5 | -5 | 3 | 39* | 11
COc1ccc(C2Nc3cccc4cccc(c34)N2)cc1Br | 37* | 32 | -5 | x | 7 | 32* | 6
COc1ccc(NC2=CC(c3ccc(OC)c(OC)c3)N(c3ccc(OC)cc3)C2=O)cc1 (centres undefined) | 7 | 6 | -4 | 4 | 8 | -6 | x
CCOC(=O)C(=O)N1CCC(Cc2ccccc2)CC1 | 1 | 6 | -3 | 12 | 1 | 5 | x
O=C(O)c1cccc(-n2cccc2/C=C/[N+](=O)[O-])c1 | 25* | 6 | 1 | -10 | 26* | -13 | 1
Cc1ccc(-n2[nH]c(C)c(/C=N/Nc3ccc([N+](=O)[O-])cc3[N+](=O)[O-])c2=O)cc1C | 25* | 35 | -11 | 2 | -2 | 30* | 12
O=C(/C=C/c1ccccc1)Nc1cccc(S(=O)(=O)Nc2ccccc2F)c1 | -11 | -14 | -7 | -12 | 3 | -1 | x
Cc1nc2ccccc2c(=O)n1N=C/C=C/c1ccccc1 | x | x | x | x | x | x | x | Fam108b inh=0
COc1ccc(OC)c(NC(=O)Nc2ccc(Cl)cc2)c1 | 23* | -4 | 0 | 0 | x | 21 | 14
O=C(CSc1ccccn1)Nc1ccc2c(c1)C(=O)c1ccccc1C2=O | 4 | 21 | -1 | 6 | 1 | 0 | x
CCOC(=O)c1ccc(N2CCN(c3ccc(F)cc3)CC2)c(NC(=O)Nc2cccc(OC)c2)c1 | 36* | -8 | 0 | -7 | -1 | 17 | -7
CCC/C=C1/CCCOC(C(=O)NCc2ccccn2)(C(F)(F)F)C1 (centres undefined) | 2 | -3 | -2 | x | 1 | 2 | x
COc1cc(/C=N/NC(=O)c2cc3c(ccc4ccccc43)o2)cc(OC)c1O | 27* | -1 | 2 | x | -2 | 34* | 20*
O=C(Nc1ccc(N2CCCCC2)c(Cl)c1)c1ccc(N2CCOCC2)c([N+](=O)[O-])c1 | 19* | -7 | -3 | -3 | 2 | 6 | 8
CC(C)Oc1cccc(NC(=O)C2(C)CCN2C(=O)C(C)C)c1 (centres undefined) | x | x | x | x | 2 | x | x
CN1C(=O)CC(N2CCC(c3nc4ccccc4s3)CC2)C1=O (centres undefined) | 2 | 8 | 2 | 5 | 3 | -6 | x
O=C1C2C3C=CC(C3)C2C(=O)N1CNc1ccc(O)cc1 (centres undefined) | 33* | 93* | 33* | x | x | 44* | 12
